pIC50: −log10 of the molar value.
Assays:
Format in all cases: cell-based
[1] = molecular target: Glutamate receptor 1 (Rattus norvegicus) (UniProt P19490); assay: Inhibition of rat GluA1 flip isoform expressed in Xenopus laevis oocytes assessed as inhibition of L-Glu-evoked currents at 100 nM under dark condition at -80 mV membrane potential by two electrode voltage-clamp assay
Procedure, shortened: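 TEVC on stage V–VI Xenopus laevis oocytes injected with GluA1 cRNA (13–46 nL) and recorded 1–3 days later at −80 mV and 23 °C. Bath solution (mM): 115 NaCl, 2 KCl, 5 HEPES, 1.8 BaCl₂, pH 7.6. Antagonist was co-applied with 300 µM L-glutamate in a dark room. Current was normalized to agonist alone; mean ± SEM, n = 3–16 oocytes.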

[2] = molecular target: T1, Glutamate receptor 1 (Rattus norvegicus, UniProt P19490); assay: Inhibition of rat GluA1 flip isoform expressed in Xenopus laevis oocytes assessed as inhibition of L-Glu-evoked currents under illumination with blue light at 470 nanometer at -80 mV membrane potential by two electrode voltage-clamp assay
Procedure, shortened: (§1)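 TEVC at −80 mV, 23 °C, on oocytes 1–3 days after cRNA injection. Bath: 115 NaCl, 2 KCl, 5 HEPES, 1.8 BaCl2 (mM), pH 7.6. Antagonist co-applied with 300 µM L-Glu; current normalized to agonist alone. Dark runs done in a dark room. IC50 from pooled data of 3–10 oocytes, fitted with a Hill equation. Single-concentration screens used 100 nM and 10 nM.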

[3] = molecular target: T2, Glutamate NMDA receptor; Grin1/Grin2a (Rattus norvegicus) (UniProt P35439+Q00959); assay: Inhibition of rat GluN1a/GluN2A expressed in Xenopus laevis oocytes assessed as inhibition of L-Glu and Gly-evoked currents at 100 nM under illumination with blue light at 470 nanometer condition at -80 mV membrane potential by two electrode voltage-clamp assay
Procedure, shortened: (§2)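 Oocytes injected with a 1:10 GluN1:GluN2A cRNA ratio and clamped at −80 mV by TEVC, 23 °C. Bath: 115 NaCl, 2 KCl, 5 HEPES, 1.8 BaCl2 (mM), pH 7.6. Antagonist co-applied with 100 µM L-Glu plus 100 µM glycine; response normalized to agonist alone. Dark runs done in a dark room. IC50 fitted with a Hill equation to pooled data from 3–10 oocytes.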

[4] = molecular target: T3, Glutamate NMDA receptor; Grin1/Grin2a (Rattus norvegicus, UniProt P35439+Q00959); assay: Inhibition of rat GluN1a/GluN2A expressed in Xenopus laevis oocytes assessed as inhibition of L-Glu and Gly-evoked currents under illumination with blue light at 470 nanometer condition at -80 mV membrane potential by two electrode voltage-clamp assay; procedure, shortened: as §2
[5] = molecular target: T2, Glutamate NMDA receptor; Grin1/Grin2a (Rattus norvegicus); assay: Ratio of IC50 for inhibition of rat GluN1a/GluN2A expressed in Xenopus laevis oocytes under illumination with blue light at 470 nanometer condition to IC50 for inhibition of rat GluN1a/GluN2A expressed in Xenopus laevis oocytes under dark condition; procedure, shortened: as §2
[6] = molecular target: T1, Glutamate receptor 1; assay: Inhibition of rat GluA1 flip isoform expressed in Xenopus laevis oocytes assessed as inhibition of L-Glu-evoked currents under dark condition at -80 mV membrane potential by two electrode voltage-clamp assay; procedure, shortened: as §1
[7] = molecular target: T3, Glutamate NMDA receptor; Grin1/Grin2a; assay: Inhibition of rat GluN1a/GluN2A expressed in Xenopus laevis oocytes assessed as inhibition of L-Glu and Gly-evoked currents under dark condition at -80 mV membrane potential by two electrode voltage-clamp assay; procedure, shortened: as §2
[8] = molecular target: Glutamate receptor 1 (Rattus norvegicus) (UniProt P19490); assay: Inhibition of rat GluA1 flip isoform expressed in Xenopus laevis oocytes assessed as inhibition of L-Glu-evoked currents at 100 nM under illumination with blue light at 470 nanometer at -80 mV membrane potential by two electrode voltage-clamp assay; procedure, shortened: as §1
[9] = molecular target: T2, Glutamate NMDA receptor; Grin1/Grin2a (Rattus norvegicus); assay: Inhibition of rat GluN1a/GluN2A expressed in Xenopus laevis oocytes assessed as inhibition of L-Glu and Gly-evoked currents at 100 nM under dark condition at -80 mV membrane potential by two electrode voltage-clamp assay
Procedure, shortened: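 Xenopus laevis oocytes (stage V–VI) were injected with GluN1 and GluN2A cRNA at a 1:10 ratio. Two-electrode voltage clamp was done 1–3 days post-injection at −80 mV and 23 °C in 115 NaCl/2 KCl/5 HEPES/1.8 BaCl₂ (mM), pH 7.6. Antagonist was co-applied with 100 µM L-glutamate plus 100 µM glycine in a dark room. Current was normalized to agonist-only; mean ± SEM, n = 3–16.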

Glutamate receptor 1 (Rattus norvegicus), sequence (P19490 whole entry, canonical isoform): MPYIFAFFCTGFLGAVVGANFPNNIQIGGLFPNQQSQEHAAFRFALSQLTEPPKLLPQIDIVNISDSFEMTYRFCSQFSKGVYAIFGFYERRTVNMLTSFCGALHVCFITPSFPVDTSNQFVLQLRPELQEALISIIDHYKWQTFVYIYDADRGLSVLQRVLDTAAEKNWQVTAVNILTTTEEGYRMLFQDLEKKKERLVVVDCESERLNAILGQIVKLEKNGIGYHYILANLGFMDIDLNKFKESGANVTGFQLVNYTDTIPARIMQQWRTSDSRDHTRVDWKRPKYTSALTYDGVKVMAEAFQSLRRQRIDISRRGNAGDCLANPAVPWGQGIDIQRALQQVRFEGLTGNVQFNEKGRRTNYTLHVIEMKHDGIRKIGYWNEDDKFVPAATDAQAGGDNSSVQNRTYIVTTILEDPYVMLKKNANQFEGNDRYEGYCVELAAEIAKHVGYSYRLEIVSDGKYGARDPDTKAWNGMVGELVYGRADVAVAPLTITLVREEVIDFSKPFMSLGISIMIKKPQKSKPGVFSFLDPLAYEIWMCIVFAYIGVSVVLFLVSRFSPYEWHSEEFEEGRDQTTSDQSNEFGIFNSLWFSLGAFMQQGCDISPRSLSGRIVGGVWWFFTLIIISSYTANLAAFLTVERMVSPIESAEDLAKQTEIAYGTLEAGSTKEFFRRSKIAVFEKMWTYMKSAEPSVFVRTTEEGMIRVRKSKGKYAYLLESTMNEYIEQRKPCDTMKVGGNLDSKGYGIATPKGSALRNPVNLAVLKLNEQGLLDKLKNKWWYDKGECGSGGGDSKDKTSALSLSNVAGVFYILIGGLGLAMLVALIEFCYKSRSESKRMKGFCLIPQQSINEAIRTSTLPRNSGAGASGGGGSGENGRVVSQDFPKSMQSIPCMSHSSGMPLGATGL
T1 sequence (P19490 whole entry, canonical isoform): as above

CCN(CC)c1ccc(/N=N/c2ccc(C(=O)NCCCCCCCCCNCCCNC(=O)[C@@H](N)CCCNC(=N)N)cc2)cc1
inhibition [1]: 20 to 50%

CN(C)c1ccc(/N=N/c2ccc(C(=O)NCCCCCCCCCNCCCNC(=O)[C@@H](N)CCCNC(=N)N)cc2)cc1
inhibition [1]: 20 to 50%

CCN(CC)c1ccc(/N=N/c2ccc(C(=O)N[C@@H](CC(N)=O)C(=O)NCCCCCCCCNCCCCNC(=O)[C@@H](N)CCCNC(=N)N)cc2)cc1
pIC50 [2]: 7.21 | inhibition [3]: < 5% | pIC50 [4]: 5.92 | Ratio IC50 [5]: 8 | pIC50 [6]: 8.10 | pIC50 [7]: 5.96 | inhibition [8]: 20% | inhibition [9]: < 5% | inhibition [1]: 60%

N=C(N)NCCC[C@H](N)C(=O)NCCCCCCCCNCCCCNC(=O)[C@H](CC(N)=O)NC(=O)c1ccc(/N=N/c2ccccc2)cc1
inhibition [9]: 70 to 80%

CN(C)c1ccc(/N=N/c2cccc(C(=O)N[C@@H](CC(N)=O)C(=O)NCCCCCCCCCNCCCNC(=O)[C@@H](N)CCCNC(=N)N)c2)cc1
inhibition [1]: 20 to 50%

CCN(CC)c1ccc(/N=N/c2cccc(C(=O)NCCCCCCCCCNCCCNC(=O)[C@@H](N)CCCNC(=N)N)c2)cc1
inhibition [1]: 20 to 50%

N=C(N)NCCC[C@H](N)C(=O)NCCCCCCCCNCCCCNC(=O)[C@H](CC(N)=O)NC(=O)c1cccc(/N=N/c2ccccc2)c1
inhibition [9]: 70 to 80%

CN(C)c1ccc(/N=N/c2ccc(C(=O)N[C@@H](CC(N)=O)C(=O)NCCCCCCCCCNCCCNC(=O)[C@@H](N)CCCNC(=N)N)cc2)cc1
inhibition [1]: 20 to 50%

CN(C)c1ccc(/N=N/c2cccc(C(=O)N[C@@H](CC(N)=O)C(=O)NCCCCNCCCCCCCCNC(=O)[C@@H](N)CCCNC(=N)N)c2)cc1
inhibition [1]: > 70%

CCN(CC)c1ccc(/N=N/c2cccc(C(=O)N[C@@H](CC(N)=O)C(=O)NCCCCCCCCCNCCCNC(=O)[C@@H](N)CCCNC(=N)N)c2)cc1
inhibition [1]: 20 to 50%

N=C(N)NCCC[C@H](N)C(=O)NCCCNCCCCCCCCCNC(=O)c1cccc(/N=N/c2ccccc2)c1
inhibition [9]: 70 to 80%

CCN(CC)c1ccc(/N=N/c2ccc(C(=O)N[C@@H](CC(N)=O)C(=O)NCCCCCCCCCNCCCNC(=O)[C@@H](N)CCCNC(=N)N)cc2)cc1
inhibition [1]: 20 to 50%

CCN(CC)c1ccc(/N=N/c2cccc(C(=O)N[C@@H](CC(N)=O)C(=O)NCCCCNCCCCCCCCNC(=O)[C@@H](N)CCCNC(=N)N)c2)cc1
inhibition [1]: > 70%

CN(C)c1ccc(/N=N/c2cccc(C(=O)NCCCCCCCCCNCCCNC(=O)[C@@H](N)CCCNC(=N)N)c2)cc1
inhibition [1]: 20 to 50%

CN(C)c1ccc(/N=N/c2ccc(C(=O)N[C@@H](CC(N)=O)C(=O)NCCCCNCCCCCCCCNC(=O)[C@@H](N)CCCNC(=N)N)cc2)cc1
inhibition [1]: > 70%

From ChEMBL document CHEMBL4196152, “Controlling Ca2+ Permeable α-Amino-3-hydroxy-5-methyl-4-isoxazolepropionic Acid (AMPA) Receptors with Photochromic Ion Channel Blockers” (J Med Chem, 2018)
